Values belong to the compound of their own block, whether it stands above or below them. Activity calls are given as the source filed them. No cut-off for these calls is given here. Where a SMILES comes first, the peptide text is derived from it. Bridges are numbered along the chain shown (N, C = ends). Triazole bridges read from a SMILES are 1,4-linked. [ ]: non-standard residue; d: D form. The star is where a group is joined. NH(β-GlcNAc) = CC(=O)N[C@@H]1[C@@H](O)[C@H](O)[C@@H](CO)O[C@H]1N*; Dap(N3) = [N-]=[N+]=NC[C@H](N)C(=O)O; Sec = N[C@@H](C[SeH])C(=O)O; Pra = C#CC[C@H](N)C(=O)O
Legend:
[1] = test system: BMMC; assay: Inhibition of RANKL/mCSF-induced osteoclast differentiation in C57BL/6 mouse BMMC assessed as reduction in TRAP-positive multinucleated cells by microscopic method; type: functional, cell-based; conditions: for IC50: C57BL/6, BMMC
[2] = target: T1, Tumor necrosis factor ligand superfamily member 11 (Homo sapiens) (UniProt O14788); assay: (§1) Binding affinity to recombinant human sRANKL expressed in Escherichia coli by SPR assay
T1 sequence (whole entry): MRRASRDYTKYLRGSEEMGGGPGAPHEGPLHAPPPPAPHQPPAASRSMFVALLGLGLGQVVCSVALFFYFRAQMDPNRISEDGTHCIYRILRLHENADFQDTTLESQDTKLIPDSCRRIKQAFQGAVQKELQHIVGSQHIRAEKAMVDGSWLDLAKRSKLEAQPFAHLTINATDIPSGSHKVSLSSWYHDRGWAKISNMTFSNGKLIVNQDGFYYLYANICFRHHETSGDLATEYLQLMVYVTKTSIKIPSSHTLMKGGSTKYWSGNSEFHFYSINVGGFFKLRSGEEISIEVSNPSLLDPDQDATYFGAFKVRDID
In short: (§2)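 SPR at 25 °C with recombinant sRANKL immobilized on a CM5 dextran chip at about 3500 RU. Surfaces regenerated between cycles with Gly-HCl at pH 2.5. kon, koff and Kd taken from kinetic fitting of the sensorgrams.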

[3] = target: T2, Tumor necrosis factor ligand superfamily member 11 (Homo sapiens, UniProt O14788); assay: as §1; in short: as §2
T2 sequence (O14788 whole entry): T1 sequence (whole entry)

[4] = target: T1, Tumor necrosis factor ligand superfamily member 11 (Homo sapiens); assay: Binding affinity to recombinant human sRANKL expressed in Escherichia coli assessed as association constant by SPR assay; in short: as §2
[5] = test system: BMMC; assay: Cytotoxicity against C57BL/6 mouse BMMC up to 100 uM after 48 hrs by CCK8 assay; type: cell-based
In short: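 BMMCs seeded at 1×10^5/mL and grown 24 h, then exposed to peptide at 0, 12.5, 25.0, 50.0 or 100.0 µM for 48 h. CCK-8 solution added for 2 h and absorbance read at 450 nm.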

[6] = test system: Mus musculus; assay: Inhibition of ovariectomy-induced trabecular bone loss in C57BL/6 mouse distal femur bone assessed as increase in bone surface area expressed per unit total volume at 20 mg/kg/day, ip after 6 weeks by micro-CT analysis; type: functional, organism-based
In short: (§3)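 Female C57BL/6 mice, 6 weeks old, ovariectomized, six per group; 20.0 mg/kg i.p. daily in saline, or saline vehicle, for 6 weeks. Femurs then scanned by micro-CT for BMD, Tb.N and BS/TV, with 2D/3D reconstruction.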

[7] = test system: Mus musculus; assay: Inhibition of ovariectomy-induced trabecular bone loss in C57BL/6 mouse assessed as reduction in TRAP-positive multinucleated cells in distal femur bone at 20 mg/kg/day, ip after 6 weeks by microscopic method; type: functional, organism-based
In short: (§4)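 Female C57BL/6 mice, 6 weeks old, ovariectomized, six per group; 20.0 mg/kg i.p. daily in saline, or saline, for 6 weeks. Femurs fixed in 4 % paraformaldehyde for 4 days and decalcified in 10% EDTA for 2 weeks. 4 µm paraffin sections of the metaphysis stained with H&E (trabecular area) or TRAP (osteoclasts counted).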

[8] = test system: Mus musculus; assay: Inhibition of osteoclastogenesis in ovariectomized C57BL/6 mouse assessed as decrease in serum IL-6 level at 20 mg/kg/day, ip after 6 weeks by ELISA; type: functional, organism-based
In short: (§5)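 Female C57BL/6 mice, 6 weeks old, ovariectomized; six per group (sham, OVX with saline, OVX with peptide). Peptide given at 20.0 mg/kg i.p. daily in saline for 6 weeks. Blood centrifuged and serum stored at -80 °C; IL-6, TRAcp5B, CTX-1 and TNF-α measured by ELISA kits.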

[9] = test system: Mus musculus; assay: Inhibition of ovariectomy-induced trabecular bone loss in C57BL/6 mouse distal femur bone assessed as increase in trabecular number at 20 mg/kg/day, ip after 6 weeks by micro-CT analysis; type: functional, organism-based; in short: as §3
[10] = target: T1, Tumor necrosis factor ligand superfamily member 11 (Homo sapiens); assay: Binding affinity to recombinant human sRANKL expressed in Escherichia coli assessed as dissociation constant by SPR assay; in short: as §2
[11] = test system: Mus musculus; assay: Inhibition of osteoclastogenesis in ovariectomized C57BL/6 mouse assessed as decrease in serum TNFalpha level at 20 mg/kg/day, ip after 6 weeks by ELISA; type: functional, organism-based; in short: as §5
[12] = test system: Mus musculus; assay: Inhibition of ovariectomy-induced trabecular bone loss in C57BL/6 mouse distal femur bone at 20 mg/kg/day, ip after 6 weeks by H and E staining based microscopic method; type: functional, organism-based; in short: as §4
[13] = test system: Mus musculus; assay: Inhibition of ovariectomy-induced trabecular bone loss in C57BL/6 mouse distal femur bone assessed as increase in bone mineral density at 20 mg/kg/day, ip after 6 weeks by micro-CT analysis; type: functional, organism-based; in short: as §3
[14] = test system: BMMC; assay: Inhibition of RANKL/mCSF-induced osteoclast differentiation in C57BL/6 mouse BMMC assessed as reduction in TRAP-positive multinucleated cells at 30 uM by microscopic method relative to control; type: functional; conditions: C57BL/6, BMMC
[15] = test system: Mus musculus; assay: Inhibition of osteoclastogenesis in ovariectomized C57BL/6 mouse assessed as decrease in serum TRAcp5B level at 20 mg/kg/day, ip after 6 weeks by ELISA; type: functional, organism-based; in short: as §5
[16] = test system: Mus musculus; assay: Inhibition of ovariectomy-induced trabecular bone loss in C57BL/6 mouse distal femur bone assessed as increase in bone volume expressed per unit total volume at 20 mg/kg/day, ip after 6 weeks by micro-CT analysis; type: functional, organism-based; in short: as §3
[17] = target: Tumor necrosis factor ligand superfamily member 11/11A (Mus musculus) (UniProt O35235+O35305); assay: Inhibition of RANKL/RANK protein-protein interaction in mouse RAW264.7 cells assessed as reduction in RANKL-stimulated NF-kB signaling pathway activation by measuring decrease in IkBalpha phosphorylation after 2 hrs by immunoblot assay; type: cell-based
In short: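 RAW264.7 cells (1×10^5/well) cultured 12 h, pretreated with or without peptide for 2 h, then stimulated with 300 ng/mL sRANKL for the indicated periods. Lysates (20 µg) run on SDS-PAGE and blotted for phospho-IκBα, IκBα and ERK2; ECL detection.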

[18] = test system: Mus musculus; assay: Inhibition of osteoclastogenesis in ovariectomized C57BL/6 mouse assessed as decrease in serum CTX-1 level at 20 mg/kg/day, ip after 6 weeks by ELISA; type: functional, organism-based; in short: as §5
[19] = Drug metabolism assessed as alpha-chymotrypsin (unknown origin)-mediated compound degradation by measuring parent compound remaining after 8 hrs by HPLC analysis; type: ADME; conditions: human, read-out: Stability
In short: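 Peptide exposed to α-chymotrypsin; percent residual peptide tracked by HPLC. Mean ± SEM of duplicate independent experiments.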

Tumor necrosis factor ligand superfamily member 11/11A (Mus musculus), sequence (O35235 139-316 limits assumed): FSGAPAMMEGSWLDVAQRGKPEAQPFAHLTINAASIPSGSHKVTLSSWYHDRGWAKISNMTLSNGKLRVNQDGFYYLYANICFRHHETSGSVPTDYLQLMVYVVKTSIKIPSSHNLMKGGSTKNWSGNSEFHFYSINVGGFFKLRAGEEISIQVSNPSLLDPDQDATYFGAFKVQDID
Tumor necrosis factor ligand superfamily member 11/11A (Mus musculus), sequence (O35305 31-625 partner limits assumed): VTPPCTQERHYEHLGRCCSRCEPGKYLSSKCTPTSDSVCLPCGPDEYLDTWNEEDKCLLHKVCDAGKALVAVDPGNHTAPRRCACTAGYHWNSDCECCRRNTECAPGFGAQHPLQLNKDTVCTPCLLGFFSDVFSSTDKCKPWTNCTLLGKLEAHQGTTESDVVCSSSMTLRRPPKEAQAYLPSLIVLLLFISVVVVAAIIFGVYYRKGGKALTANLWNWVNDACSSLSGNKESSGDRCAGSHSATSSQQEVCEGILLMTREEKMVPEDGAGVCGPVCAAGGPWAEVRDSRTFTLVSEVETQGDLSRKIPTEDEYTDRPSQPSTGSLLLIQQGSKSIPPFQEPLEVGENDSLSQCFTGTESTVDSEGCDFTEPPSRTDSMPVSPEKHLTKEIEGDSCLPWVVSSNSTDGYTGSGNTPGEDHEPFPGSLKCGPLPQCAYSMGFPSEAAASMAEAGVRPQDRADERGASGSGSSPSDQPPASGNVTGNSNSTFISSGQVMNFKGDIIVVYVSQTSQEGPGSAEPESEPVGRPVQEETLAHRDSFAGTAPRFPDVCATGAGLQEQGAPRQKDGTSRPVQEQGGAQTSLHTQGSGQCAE

IC50 [1]: 28.5 µM
remaining at 8 h [19]: > 60.7%
SMILES: CC[C@H](C)[C@@H]1NC(=O)[C@H](CCC(=O)O)NC(=O)[C@H](CC(C)C)NC(=O)[C@H](Cc2ccc(O)cc2)NC(=O)[C@H](CCCNC(=N)N)NC(=O)CNC(=O)[C@H](CCC(=O)O)NC(=O)[C@H](CCCCN)NC(=O)[C@@H](NC(=O)[C@H](CC(=O)N[C@@H]2O[C@H](CO)[C@@H](O)[C@H](O)[C@H]2NC(C)=O)NC(C)=O)CSSC[C@@H](C(=O)N[C@@H](CC(C)C)C(N)=O)NC(=O)[C@H](Cc2ccccc2)NC(=O)[C@H](CCC(=O)O)NC1=O (Ac-D(NH(β-GlcNAc))CKEGRYLEIEFCL-NH2; disulfide 2-13)
inhibition [1]: Dose-dependent effect
Activity [2]: Dose-dependent effect
Kd [3]: 4.54 µM
Kapp [4]: 609 M⁻¹ s⁻¹
Activity [5]: Non-Toxic
inhibition [6]: Active
inhibition [7]: Active
inhibition [8]: Active
inhibition [9]: Active
Kapp [10]: 0.0027 s⁻¹
inhibition [11]: Active
inhibition [12]: Active
inhibition [13]: Active
inhibition at 30 µM [14]: 58.2%
inhibition [15]: Active
inhibition [16]: Active
inhibition [17]: Active
inhibition [18]: Active

remaining at 8 h [19]: 38.5%
SMILES: CC[C@H](C)[C@@H]1NC(=O)[C@H](CCC(=O)O)NC(=O)[C@H](CC(C)C)NC(=O)[C@H](Cc2ccc(O)cc2)NC(=O)[C@H](CCCNC(=N)N)NC(=O)CNC(=O)[C@H](CCC(=O)O)NC(=O)[C@H](CCCCN)NC(=O)[C@@H](NC(C)=O)CSSC[C@@H](C(=O)N[C@@H](CC(C)C)C(N)=O)NC(=O)[C@H](Cc2ccccc2)NC(=O)[C@H](CCC(=O)O)NC1=O (Ac-CKEGRYLEIEFCL-NH2; disulfide 1-12)
Kd [3]: 30.9 µM
Kapp [4]: 212 M⁻¹ s⁻¹
Activity [5]: Non-Toxic
Kapp [10]: 0.0065 s⁻¹
inhibition at 30 µM [14]: 24.4%

Second part, the compound before the results:

SMILES: CC[C@H](C)[C@@H]1NC(=O)[C@H](CCC(=O)O)NC(=O)[C@H](CC(C)C)NC(=O)[C@H](Cc2ccc(O)cc2)NC(=O)[C@H](CCCNC(=N)N)NC(=O)CNC(=O)[C@H](CCC(=O)O)NC(=O)[C@H](CCCCN)NC(=O)[C@@H](NC(C)=O)Cc2cn(nn2)C[C@@H](C(=O)N[C@@H](CC(C)C)C(N)=O)NC(=O)[C@H](Cc2ccccc2)NC(=O)[C@H](CCC(=O)O)NC1=O (Ac-[Pra]KEGRYLEIEF[Dap(N3)]L-NH2; triazole 1-12)
Activity [5]: Non-Toxic
inhibition at 30 µM [14]: 42.1%

SMILES: CC[C@H](C)[C@@H]1NC(=O)[C@H](CCC(=O)O)NC(=O)[C@H](CC(C)C)NC(=O)[C@H](Cc2ccc(O)cc2)NC(=O)[C@H](CCCNC(=N)N)NC(=O)CNC(=O)[C@H](CCC(=O)O)NC(=O)[C@H](CCCCN)NC(=O)[C@@H](NC(C)=O)C[Se][Se]C[C@@H](C(=O)N[C@@H](CC(C)C)C(N)=O)NC(=O)[C@H](Cc2ccccc2)NC(=O)[C@H](CCC(=O)O)NC1=O (Ac-[Sec]KEGRYLEIEF[Sec]L-NH2; diselenide 1-12)
Activity [5]: Non-Toxic
inhibition at 30 µM [14]: 40.6%

SMILES: CC[C@H](C)[C@H](NC(=O)[C@H](CC(C)C)NC(=O)[C@H](Cc1ccc(O)cc1)NC(=O)[C@@H]1CSSC[C@H](NC(=O)[C@@H](N)Cc2ccc(O)cc2)C(=O)N[C@@H](CCC(=O)O)C(=O)N[C@@H]([C@@H](C)CC)C(=O)N[C@@H](CCC(=O)O)C(=O)N[C@@H](Cc2ccccc2)C(=O)N1)C(=O)N[C@@H](CCCNC(=N)N)C(=O)O (H-YCEIEFCYLIR-OH; disulfide 2-7)
IC50 [1]: 25.3 µM
Kd [3]: 2.75 µM
Kapp [4]: 496 M⁻¹ s⁻¹
Kapp [10]: 0.0013 s⁻¹
inhibition at 30 µM [14]: 55.6%
